Test results reported in ChEMBL document CHEMBL2057162, “Synthesis and antitumor efficacy of a β-glucuronidase-responsive albumin-binding prodrug of doxorubicin” (J Med Chem, 2012).

Tests used:
[1] = Antiproliferative activity against human NCI-H290 cells after 48 hrs by XTT assay; format: functional, cell-based; conditions: NCI-H290, 48 h
How it was run: (§1)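 Human H290, MDA-MB-231 and U87-MG and murine LLC tumour cell lines treated 48 h, with or without β-glucuronidase in the culture medium. IC50 derived from cell viability assays; highest tested dose 2 μM.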

[2] = tested on: MDA-MB-231; experiment: Antiproliferative activity against human MDA-MB-231 cells after 48 hrs by XTT assay; format: functional, cell-based; conditions: MDA-MB-231, 48 h
How it was run: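 Human MDA-MB-231 tumour cells were exposed to drug for 48 h, with or without β-glucuronidase added to the culture medium. Viability read-out gave IC50 in nM. Highest prodrug concentration tested was 2 μM.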

[3] = Antiproliferative activity against human U87MG cells after 48 hrs by XTT assay; format: functional, cell-based, U-87MG ATCC; conditions: U-87 MG; how it was run: as §1
[4] = tested on: Mus musculus; experiment: Nephrotoxicity in C57BL/6 mouse xenografted with mouse LLC cells at 13.7 umol/kg, iv administered on day 4 and day 11 after tumor transplantation measured on day 17 by hematoxylin eosin staining method; format: toxicity, organism-based; conditions: in vivo
How it was run: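 Kidneys from LLC-bearing mice dosed iv on days 4 and 11 were sectioned and stained with hematoxylin eosin. Renal tissue examined microscopically alongside untreated controls.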

[5] = tested on: Lewis lung carcinoma cell line; experiment: Antitumor activity against mouse LLC cells xenografted in C57BL/6 mouse assessed as decrease in tumor volume at 13.7 umol/kg, iv administered on day 4 and day 11 after tumor transplantation measured on day 17; format: functional
How it was run: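 Murine LLC tumours grown subcutaneously in mice. Two iv injections on days 4 and 11 after transplantation: doxorubicin 2 × 13.7 μmol/kg, glucuronide prodrugs 2 × 43.6 μmol/kg. T/C = mean relative tumour volume of treated group / mean relative tumour volume of control group. Minimal T/C reported with the day it was reached; 8 mice per group.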

[6] = tested on: Mus musculus; experiment: Toxicity in C57BL/6 mouse xenografted with mouse LLC cells assessed as change in body weight at 13.7 umol/kg, iv administered on day 4 and day 11 after tumor transplantation measured on day 17; format: organism-based; conditions: in vivo
How it was run: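 Subcutaneous murine LLC-bearing mice given two iv doses on days 4 and 11 after transplantation: 2 × 13.7 μmol/kg doxorubicin or 2 × 43.6 μmol/kg prodrug. Body weight change (%) and mortality recorded, 8 mice per group.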

[7] = tested on: Lewis lung carcinoma cell line; experiment: Antiproliferative activity against mouse LLC cells after 48 hrs by XTT assay; format: functional, cell-based; how it was run: as §1

For `COc1cccc2c1C(=O)c1c(O)c3c(c(O)c1C2=O)C[C@@](O)(C(=O)CO)C[C@@H]3O[C@H]1C[C@H](N)[C@H](O)[C@H](C)O1` [DOXORUBICIN], which IC50 [1] is on record?
The IC50 was 320 nM.

What about the IC50 [2] of the same molecule?
Its IC50 is 340 nM.

What about the IC50 [3] of the same molecule?
Its IC50 is 790 nM.

And the Activity [4]?
The Activity was “Toxic”.

And the T/C [5]?
The T/C was 31%.

What about the Activity [6] of the same molecule?
The Activity was -21%.

And the IC50 [7]?
The IC50 was 207 nM.
